Calls of active or inactive are those of the source. The calls are words filed in the database; no cut-off is given here.
Tests used:
[1] = tested on: Epidermal growth factor receptor (Homo sapiens), P00533 [L858R,T790M,C797S]; assay: Inhibition of EGFR L858R/T790M/C797S triple mutant (unknown origin) expressed in mouse Ba/F3 cells assessed as inhibition of EGF-stimulated receptor phosphorylation at 1 uM incubated for 4 hrs followed by washing with buffer solution and later incubation in drug-free medium for 2 to 8 hrs followed by EGF stimulation by western blot analysis; format: cell-based; details: BaF3
Sequence of Epidermal growth factor receptor (Homo sapiens), P00533 [L858R,T790M,C797S] (P00533 whole entry T790M/C797S/L858R): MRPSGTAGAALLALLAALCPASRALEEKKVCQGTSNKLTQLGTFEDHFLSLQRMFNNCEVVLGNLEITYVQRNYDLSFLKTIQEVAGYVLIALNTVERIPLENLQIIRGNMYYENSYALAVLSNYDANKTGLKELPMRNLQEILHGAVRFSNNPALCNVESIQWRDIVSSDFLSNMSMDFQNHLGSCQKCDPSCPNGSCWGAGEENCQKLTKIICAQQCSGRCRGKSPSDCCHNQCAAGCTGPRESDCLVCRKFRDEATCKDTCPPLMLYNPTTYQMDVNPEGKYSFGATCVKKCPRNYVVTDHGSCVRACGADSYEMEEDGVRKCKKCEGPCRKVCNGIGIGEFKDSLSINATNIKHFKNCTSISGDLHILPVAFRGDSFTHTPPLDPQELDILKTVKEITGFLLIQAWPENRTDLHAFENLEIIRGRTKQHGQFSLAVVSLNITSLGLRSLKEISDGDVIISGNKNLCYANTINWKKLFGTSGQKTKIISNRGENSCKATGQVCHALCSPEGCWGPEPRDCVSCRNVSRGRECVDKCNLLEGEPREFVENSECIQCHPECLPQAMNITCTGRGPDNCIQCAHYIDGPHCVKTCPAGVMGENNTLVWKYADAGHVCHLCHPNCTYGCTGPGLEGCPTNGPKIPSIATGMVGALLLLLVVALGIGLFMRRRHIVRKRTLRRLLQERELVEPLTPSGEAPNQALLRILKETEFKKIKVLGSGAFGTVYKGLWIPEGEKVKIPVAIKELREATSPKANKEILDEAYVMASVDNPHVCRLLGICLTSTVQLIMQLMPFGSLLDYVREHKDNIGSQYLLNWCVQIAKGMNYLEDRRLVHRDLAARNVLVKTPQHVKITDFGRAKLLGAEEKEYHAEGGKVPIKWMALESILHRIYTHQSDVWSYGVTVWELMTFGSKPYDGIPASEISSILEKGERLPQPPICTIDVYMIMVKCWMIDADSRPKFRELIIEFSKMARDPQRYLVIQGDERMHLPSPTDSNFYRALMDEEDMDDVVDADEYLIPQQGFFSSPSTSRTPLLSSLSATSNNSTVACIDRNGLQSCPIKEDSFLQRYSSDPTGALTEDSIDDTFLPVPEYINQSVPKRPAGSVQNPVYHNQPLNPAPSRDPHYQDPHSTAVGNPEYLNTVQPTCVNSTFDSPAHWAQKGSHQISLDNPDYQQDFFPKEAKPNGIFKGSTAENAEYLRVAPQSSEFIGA
Summary of the method: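 Ba/F3 cells expressing EGFR L858R/T790M/C797S exposed to 1 μM for 4 h, washed extensively with PBS, and allowed to recover in fresh drug-free medium for 2, 4 or 8 h. Cells then stimulated with 100 ng/ml EGF for 10 min. pEGFR (Tyr1068), total EGFR and actin detected by western blot.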

[2] = target: Rho-associated protein kinase 1 (Homo sapiens) (UniProt Q13464); assay: Inhibition of GST-tagged human recombinant ROCK1 (1 to 535 residues) expressed in baculovirus expression system at 1 uM by Z'-LYTE assay
Sequence of Rho-associated protein kinase 1 (Homo sapiens) (Q13464 2-1354 limits assumed): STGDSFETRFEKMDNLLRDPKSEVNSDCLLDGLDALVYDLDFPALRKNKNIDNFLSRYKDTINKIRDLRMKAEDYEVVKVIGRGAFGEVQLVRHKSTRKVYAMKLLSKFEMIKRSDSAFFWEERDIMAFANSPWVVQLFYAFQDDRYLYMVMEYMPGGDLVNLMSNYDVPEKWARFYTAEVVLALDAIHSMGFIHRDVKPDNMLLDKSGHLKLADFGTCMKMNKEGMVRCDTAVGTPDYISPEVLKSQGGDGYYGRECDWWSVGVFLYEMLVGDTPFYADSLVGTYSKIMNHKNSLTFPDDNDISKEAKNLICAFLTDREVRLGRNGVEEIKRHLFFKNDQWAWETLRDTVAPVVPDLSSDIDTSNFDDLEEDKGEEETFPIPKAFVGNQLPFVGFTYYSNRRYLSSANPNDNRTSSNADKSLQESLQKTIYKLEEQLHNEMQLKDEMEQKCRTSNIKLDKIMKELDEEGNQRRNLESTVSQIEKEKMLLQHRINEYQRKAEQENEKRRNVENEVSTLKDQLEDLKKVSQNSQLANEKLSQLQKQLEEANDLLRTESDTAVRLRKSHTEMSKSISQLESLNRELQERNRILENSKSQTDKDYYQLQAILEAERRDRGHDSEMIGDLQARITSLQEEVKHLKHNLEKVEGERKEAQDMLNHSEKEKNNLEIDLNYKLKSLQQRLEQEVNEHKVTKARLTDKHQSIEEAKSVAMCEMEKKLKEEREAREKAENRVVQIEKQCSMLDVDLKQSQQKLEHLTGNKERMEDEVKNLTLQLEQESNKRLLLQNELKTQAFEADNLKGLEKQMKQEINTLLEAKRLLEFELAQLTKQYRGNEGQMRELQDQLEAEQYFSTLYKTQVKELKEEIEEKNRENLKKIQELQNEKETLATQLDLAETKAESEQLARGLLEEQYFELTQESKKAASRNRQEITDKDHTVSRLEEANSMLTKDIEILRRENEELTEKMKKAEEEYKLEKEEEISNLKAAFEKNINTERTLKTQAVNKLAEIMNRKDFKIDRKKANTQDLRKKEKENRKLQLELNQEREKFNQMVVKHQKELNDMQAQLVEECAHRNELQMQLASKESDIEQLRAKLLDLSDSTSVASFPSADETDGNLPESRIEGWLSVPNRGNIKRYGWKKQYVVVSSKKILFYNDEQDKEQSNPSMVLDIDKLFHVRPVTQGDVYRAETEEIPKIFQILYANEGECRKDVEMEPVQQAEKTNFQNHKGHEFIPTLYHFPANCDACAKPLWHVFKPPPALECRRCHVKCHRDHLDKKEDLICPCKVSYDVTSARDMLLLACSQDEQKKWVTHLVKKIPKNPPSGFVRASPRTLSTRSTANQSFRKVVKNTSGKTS
Summary of the method: (§1)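 Z'-LYTE FRET kinase panel; phosphorylation of a reference peptide measured with ATP at each enzyme's Km. Compounds tested in 1% DMSO at 0.1 and/or 1 μM. Values are means of two independent experiments with standard deviations.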

[3] = target: Cyclin-dependent kinase 2 (Homo sapiens) (UniProt P24941); assay: Inhibition of human recombinant CDK2 at 1 uM by Z'-LYTE assay; summary of the method: as §1
[4] = target: Proto-oncogene tyrosine-protein kinase Src (Homo sapiens) (UniProt P12931); assay: Inhibition of C-terminal His-tagged human recombinant SRC expressed in baculovirus expression system at 1 uM by Z'-LYTE assay; summary of the method: as §1
Sequence of Proto-oncogene tyrosine-protein kinase Src (Homo sapiens) (P12931 2-536 limits assumed): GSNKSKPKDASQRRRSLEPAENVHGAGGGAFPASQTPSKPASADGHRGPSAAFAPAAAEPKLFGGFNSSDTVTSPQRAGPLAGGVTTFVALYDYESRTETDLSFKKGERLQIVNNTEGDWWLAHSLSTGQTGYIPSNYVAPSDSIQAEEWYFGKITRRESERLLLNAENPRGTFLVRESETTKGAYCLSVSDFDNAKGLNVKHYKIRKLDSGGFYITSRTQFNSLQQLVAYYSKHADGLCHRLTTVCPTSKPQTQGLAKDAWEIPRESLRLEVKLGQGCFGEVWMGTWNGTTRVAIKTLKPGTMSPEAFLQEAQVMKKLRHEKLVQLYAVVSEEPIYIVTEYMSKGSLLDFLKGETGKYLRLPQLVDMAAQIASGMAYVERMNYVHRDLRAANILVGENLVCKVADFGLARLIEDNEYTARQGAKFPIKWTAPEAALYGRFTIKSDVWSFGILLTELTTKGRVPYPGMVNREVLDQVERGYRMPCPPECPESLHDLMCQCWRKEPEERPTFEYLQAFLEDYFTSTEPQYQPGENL

[5] = tested on: Epidermal growth factor receptor (Homo sapiens), P00533 [UNDEFINED MUTATION]; assay: Inhibition of EGFR del19/T790M/C797S triple mutant (unknown origin) using fluoresceine-labelled poly-GT peptide as substrate up to 10 uM preincubated with enzyme for 3 hrs followed by substrate and ATP addition by TR-FRET assay; details: dose microM <=10, time 3.0 hrs
Sequence of Epidermal growth factor receptor (Homo sapiens), P00533 [UNDEFINED MUTATION] (P00533 whole entry, looked up, stated change not applied): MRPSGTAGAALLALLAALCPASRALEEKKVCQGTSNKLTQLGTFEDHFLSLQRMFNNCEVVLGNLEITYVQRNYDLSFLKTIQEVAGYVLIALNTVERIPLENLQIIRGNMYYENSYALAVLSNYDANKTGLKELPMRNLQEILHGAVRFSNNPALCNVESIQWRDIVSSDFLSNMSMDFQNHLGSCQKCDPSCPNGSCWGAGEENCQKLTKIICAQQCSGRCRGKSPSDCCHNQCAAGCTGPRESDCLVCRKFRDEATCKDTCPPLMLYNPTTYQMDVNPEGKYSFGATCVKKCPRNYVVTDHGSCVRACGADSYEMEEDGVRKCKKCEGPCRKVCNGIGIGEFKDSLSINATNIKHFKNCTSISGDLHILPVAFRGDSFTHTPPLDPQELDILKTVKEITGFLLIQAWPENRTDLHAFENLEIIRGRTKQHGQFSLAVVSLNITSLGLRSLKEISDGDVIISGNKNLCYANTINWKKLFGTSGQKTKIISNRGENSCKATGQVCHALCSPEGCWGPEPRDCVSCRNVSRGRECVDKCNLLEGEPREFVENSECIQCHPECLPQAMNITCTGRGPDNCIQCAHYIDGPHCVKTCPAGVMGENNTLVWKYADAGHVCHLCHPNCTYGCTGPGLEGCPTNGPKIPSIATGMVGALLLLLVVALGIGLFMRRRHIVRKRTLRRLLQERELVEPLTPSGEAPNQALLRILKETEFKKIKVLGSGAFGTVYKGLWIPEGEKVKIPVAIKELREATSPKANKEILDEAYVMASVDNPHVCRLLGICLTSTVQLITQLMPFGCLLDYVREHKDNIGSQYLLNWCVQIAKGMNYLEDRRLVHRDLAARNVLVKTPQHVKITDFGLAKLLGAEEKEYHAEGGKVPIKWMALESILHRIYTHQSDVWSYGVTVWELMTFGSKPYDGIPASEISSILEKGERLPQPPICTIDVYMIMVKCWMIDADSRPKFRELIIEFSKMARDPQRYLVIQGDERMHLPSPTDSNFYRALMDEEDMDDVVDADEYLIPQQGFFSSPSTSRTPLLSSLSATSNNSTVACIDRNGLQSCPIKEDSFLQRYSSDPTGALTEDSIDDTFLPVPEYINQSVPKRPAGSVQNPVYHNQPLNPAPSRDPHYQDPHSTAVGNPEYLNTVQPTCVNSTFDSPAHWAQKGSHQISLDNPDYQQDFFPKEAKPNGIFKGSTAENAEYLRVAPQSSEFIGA

[6] = target: Fibroblast growth factor receptor 4 (Homo sapiens) (UniProt P22455); assay: Inhibition of His-tagged human recombinant FGFR4 ([…] residues) expressed in baculovirus expression system at 100 to 1000 nM by Z'-LYTE assay; details: dose 100-1000 nM; summary of the method: as §1
Sequence of Fibroblast growth factor receptor 4 (Homo sapiens) (P22455 22-802 limits assumed): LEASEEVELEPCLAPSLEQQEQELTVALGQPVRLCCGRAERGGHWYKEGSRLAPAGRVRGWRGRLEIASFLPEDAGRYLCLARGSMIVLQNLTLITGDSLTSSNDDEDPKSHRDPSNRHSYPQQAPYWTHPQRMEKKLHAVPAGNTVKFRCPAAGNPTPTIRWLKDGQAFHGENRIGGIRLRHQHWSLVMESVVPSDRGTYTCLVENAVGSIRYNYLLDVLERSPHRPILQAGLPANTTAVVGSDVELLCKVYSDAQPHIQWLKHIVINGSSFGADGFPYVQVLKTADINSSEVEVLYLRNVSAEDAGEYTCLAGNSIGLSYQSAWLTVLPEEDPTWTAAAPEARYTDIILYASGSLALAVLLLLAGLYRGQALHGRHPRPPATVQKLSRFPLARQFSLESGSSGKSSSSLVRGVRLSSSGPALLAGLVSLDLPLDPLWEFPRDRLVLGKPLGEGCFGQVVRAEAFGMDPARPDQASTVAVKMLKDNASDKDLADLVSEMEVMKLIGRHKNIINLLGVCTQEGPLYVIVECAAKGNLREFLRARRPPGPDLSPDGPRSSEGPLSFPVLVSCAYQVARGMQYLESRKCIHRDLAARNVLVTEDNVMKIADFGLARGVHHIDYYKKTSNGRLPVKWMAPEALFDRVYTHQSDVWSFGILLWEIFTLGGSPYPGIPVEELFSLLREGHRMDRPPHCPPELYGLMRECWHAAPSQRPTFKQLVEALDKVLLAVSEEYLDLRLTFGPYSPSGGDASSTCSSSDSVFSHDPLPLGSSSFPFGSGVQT

Compound	inhibition [1]	inhibition [2]	inhibition [3]	inhibition [4]	inhibition [5]	inhibition [6]
COc1cc(N2CCN(C(C)=O)CC2)ccc1Nc1ncc(Cl)c(Nc2ccc(NCc3ccc(S(=O)(=O)F)cc3)cc2)n1	inactive	< 25%	100%	100%	–	–
C#CCNC(=O)c1cc(Nc2cc(C3CC3)[nH]n2)nc(N2CCN(Cc3ccc(S(=O)(=O)F)cc3)CC2)n1	–	–	–	–	inactive	inactive

Reference: ChEMBL document CHEMBL4828755, “A sulfonyl fluoride derivative inhibits EGFRL858R/T790M/C797S by covalent modification of the catalytic lysine” (Eur J Med Chem, 2021)
